Assay results published in ChEMBL document CHEMBL1133564, “A novel series of 4-piperidinopyridine and 4-piperidinopyrimidine inhibitors of 2,3-oxidosqualene cyclase-lanosterol synthase” (J Med Chem, 2000).
Values belong to the compound of their own block, whether it stands above or below them.

Tests used:
[1] = Inhibition of cholesterol biosynthesis in rat following 2 mg/kg p.o. administration.; type: functional; conditions: route oral
How it was run: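 Female rats (130 ± 20 g) kept on reversed lighting, dosed orally at 2 mg/kg in DMSO/HPMC (n = 2). Tritiated mevalonate (2.5 µCi) given 1 h later; killed after a further 1 h. Liver saponified in KOH/EtOH 80 °C 2 h, isohexane-extracted, analysed by HPLC. Percent inhibition of cholesterol biosynthesis versus controls, with sterol precursor profile for step selectivity.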

[2] = Compound was tested for its acid dissociation constant; type: ADME
Lanosterol synthase [3] = biological target: T1, Lanosterol synthase (Rattus norvegicus, UniProt P48450); experiment: In vitro inhibitory activity of the compound against rat microsomal 2,3-Oxidosqualene cyclase-Lanosterol synthase (OSC)
T1 sequence (P48450 whole entry): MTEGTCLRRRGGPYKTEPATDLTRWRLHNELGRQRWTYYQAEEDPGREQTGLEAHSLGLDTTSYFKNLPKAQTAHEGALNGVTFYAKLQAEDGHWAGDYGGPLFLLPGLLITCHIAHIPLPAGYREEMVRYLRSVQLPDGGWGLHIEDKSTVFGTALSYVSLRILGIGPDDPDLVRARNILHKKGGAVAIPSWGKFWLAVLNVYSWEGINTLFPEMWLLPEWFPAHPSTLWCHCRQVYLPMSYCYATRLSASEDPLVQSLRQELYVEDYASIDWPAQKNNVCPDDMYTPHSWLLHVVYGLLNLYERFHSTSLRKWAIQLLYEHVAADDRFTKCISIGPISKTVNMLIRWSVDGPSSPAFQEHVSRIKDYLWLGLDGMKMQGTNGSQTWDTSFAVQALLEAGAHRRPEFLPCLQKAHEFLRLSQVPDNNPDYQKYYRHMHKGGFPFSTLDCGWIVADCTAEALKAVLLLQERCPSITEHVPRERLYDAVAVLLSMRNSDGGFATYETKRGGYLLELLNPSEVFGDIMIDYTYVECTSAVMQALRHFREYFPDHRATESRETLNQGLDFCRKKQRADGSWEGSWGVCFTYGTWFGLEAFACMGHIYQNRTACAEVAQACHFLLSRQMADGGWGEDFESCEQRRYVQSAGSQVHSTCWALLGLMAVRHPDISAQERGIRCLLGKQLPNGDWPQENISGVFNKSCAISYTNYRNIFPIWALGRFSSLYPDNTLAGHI
How it was run: (§1)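 Rat liver microsomes (15-20 mg/mL protein stock) diluted in 50 mM phosphate buffer pH 7.4 with Tween. Test compound at serial 10-fold dilutions (10^-5 M, 10^-6 M, etc.) preincubated with microsomes 10 min at 37 °C. Oxidosqualene substrate added, then 1 h incubation. Stopped with ethanolic KOH, saponified 80 °C 2 h, hexane-extracted. IC50 by curve fitting with tight-binding model. Human OSC run the same way.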

[4] = Effective dose (50%) required to inhibit cholesterol biosynthesis in rat after administration of a shallow oral dose; type: functional
How it was run: (§2)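 Female rats (130 ± 20 g) on reversed lighting, given test compound orally across a dose range in DMSO/HPMC (n = 2). Tritiated mevalonate (2.5 µCi) 1 h post-dose; killed 1 h later. Liver saponified, isohexane-extracted, HPLC radio-profile of sterols. ED50 or ED80 for inhibition of cholesterol biosynthesis derived from dose-response.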

[5] = Effective dose (80%) required to inhibit cholesterol biosynthesis in rat after administration of a shallow oral dose; type: functional; how it was run: as §2
[6] = biological target: T2, Lanosterol synthase (Rattus norvegicus) (UniProt P48450); experiment: In vitro percent inhibitory activity of the compound against rat microsomal OSC enzyme at 1 uM concentration
T2 sequence (whole entry): T1 sequence (P48450 whole entry)
How it was run: (§3)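 Rat liver microsomal OSC in phosphate-buffered Tween, pH 7.4, with test compound at 1 µM. Preincubation 10 min at 37 °C, then oxidosqualene added for 1 h. Stopped with ethanolic KOH at 80 °C for 2 h, hexane-extracted. Percent inhibition, n = 2.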

[7] = biological target: T2, Lanosterol synthase (Rattus norvegicus); experiment: In vitro percent inhibitory activity against rat microsomal OSC enzyme at 1 uM concentration; how it was run: as §3
[8] = biological target: T2, Lanosterol synthase (Rattus norvegicus); experiment: (§4) In vitro inhibitory activity of the compound against rat microsomal 2,3-Oxidosqualene lanosterol cyclase (OSC); conditions: concentration not given here; how it was run: as §1
Lanosterol synthase [9] = biological target: T3, Lanosterol synthase (Homo sapiens, UniProt P48449); experiment: Compound was tested for its inhibition against human OSC enzyme; how it was run: as §1
T3 sequence (P48449 whole entry): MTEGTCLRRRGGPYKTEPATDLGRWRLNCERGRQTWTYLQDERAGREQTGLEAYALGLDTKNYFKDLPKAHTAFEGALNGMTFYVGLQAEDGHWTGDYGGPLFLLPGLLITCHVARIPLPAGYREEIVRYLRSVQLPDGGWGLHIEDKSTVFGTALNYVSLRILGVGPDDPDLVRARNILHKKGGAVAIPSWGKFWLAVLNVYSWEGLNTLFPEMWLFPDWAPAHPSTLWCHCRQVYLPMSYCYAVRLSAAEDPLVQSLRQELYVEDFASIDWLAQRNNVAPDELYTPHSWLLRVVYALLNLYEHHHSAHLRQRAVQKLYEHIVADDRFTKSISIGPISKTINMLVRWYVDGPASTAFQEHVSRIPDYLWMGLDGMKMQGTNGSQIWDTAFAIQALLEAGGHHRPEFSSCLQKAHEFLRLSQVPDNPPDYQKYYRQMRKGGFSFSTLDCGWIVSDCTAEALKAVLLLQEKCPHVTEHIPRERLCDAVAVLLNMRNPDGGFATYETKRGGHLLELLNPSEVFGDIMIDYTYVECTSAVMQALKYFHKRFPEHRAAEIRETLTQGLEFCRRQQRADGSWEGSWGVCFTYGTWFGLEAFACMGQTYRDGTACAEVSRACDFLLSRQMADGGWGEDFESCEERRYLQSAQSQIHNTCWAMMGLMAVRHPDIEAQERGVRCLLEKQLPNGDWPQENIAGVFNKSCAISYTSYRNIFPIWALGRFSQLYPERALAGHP

Lanosterol synthase [10] = biological target: T1, Lanosterol synthase; experiment: Compound was tested for its inhibition against rat OSC enzyme; how it was run: as §1
[11] = Effective dose (50%) required to inhibit cholesterol biosynthesis in rat after oral administration; type: functional; how it was run: as §2
[12] = Effective dose (80%) required to inhibit cholesterol biosynthesis in rat after oral administration; type: functional; how it was run: as §2
[13] = biological target: T2, Lanosterol synthase (Rattus norvegicus); experiment: Compound was tested for percent inhibition of OSC at 1 uM concentration in rat; how it was run: as §3
Lanosterol synthase [14] = biological target: T1, Lanosterol synthase; experiment: as §4; how it was run: as §1

pKa [2]: 9.2
IC50 (Lanosterol synthase [3]): 82 nM
Compound: O=C(C1CCN(c2ccncc2)CC1)N1CCN(S(=O)(=O)c2ccc(I)cc2)CC1
inhibition in vivo at 2 mg/kg [1]: 52%
ED50 [4]: 2 mg/kg
ED80 [5]: < 20 mg/kg

inhibition [6]: 100%
Compound: O=C(C1CCN(C2=NCCS2)CC1)N1CCN(S(=O)(=O)c2ccc(Br)cc2)CC1
inhibition in vivo at 2 mg/kg [1]: 81%

inhibition [7]: 8%
Compound: O=C(C1CCN(c2ncccn2)CC1)N1CCN(S(=O)(=O)c2ccc(Br)cc2)CC1
inhibition in vivo at 2 mg/kg [1]: 23%

inhibition [8]: 87%
Compound: O=C(C1CCN(C2=NCCO2)CC1)N1CCN(S(=O)(=O)c2ccc(Br)cc2)CC1
inhibition in vivo at 2 mg/kg [1]: 82%

pKa [2]: 6.1
IC50 (Lanosterol synthase [9]): 37 nM
IC50 (Lanosterol synthase [10]): 116 nM
inhibition [6]: 100%
Compound: O=C(C1CCN(c2ccncn2)CC1)N1CCN(S(=O)(=O)c2ccc(Br)cc2)CC1
inhibition in vivo at 2 mg/kg [1]: 81%
ED50 [11]: 0.5 mg/kg
ED80 [12]: 1.4 mg/kg

pKa [2]: 9.2
IC50 (Lanosterol synthase [9]): 161 nM
inhibition [13]: 100%
IC50 (Lanosterol synthase [14]): 228 nM
Compound: O=C(C1CCN(c2ccncc2)CC1)N1CCN(S(=O)(=O)c2ccc(Br)cc2)CC1
inhibition in vivo at 2 mg/kg [1]: 69%
ED50 [11]: 2 mg/kg
ED80 [12]: > 2 mg/kg

IC50 (Lanosterol synthase [9]): 143 nM
IC50 (Lanosterol synthase [14]): 326 nM
Compound: O=C(C1CCN(c2ccncc2)CC1)N1CCN(S(=O)(=O)c2ccccc2)CC1
inhibition in vivo at 2 mg/kg [1]: 53%

inhibition [6]: 3%
Compound: Cc1nsc(N2CCC(C(=O)N3CCN(S(=O)(=O)c4ccc(Br)cc4)CC3)CC2)n1
inhibition in vivo at 2 mg/kg [1]: 9%

pKa [2]: 7.2
IC50 (Lanosterol synthase [9]): 112 nM
IC50 (Lanosterol synthase [10]): 398 nM
inhibition [6]: 76%
Compound: Cc1nccc(N2CCC(C(=O)N3CCN(S(=O)(=O)c4ccc(Br)cc4)CC3)CC2)n1
inhibition in vivo at 2 mg/kg [1]: 83%
ED50 [11]: 0.3 mg/kg
ED80 [12]: 1.2 mg/kg

More lines, now with the values behind:

Compound: O=C(C1CCN(c2ccncc2)CC1)N1CCN(S(=O)(=O)c2cccc(Br)c2)CC1
inhibition in vivo at 2 mg/kg [1]: 43%

Compound: COc1ccc(S(=O)(=O)N2CCN(C(=O)C3CCN(c4ccncc4)CC3)CC2)cc1
inhibition in vivo at 2 mg/kg [1]: 38%

Compound: N#Cc1ccc(S(=O)(=O)N2CCN(C(=O)C3CCN(c4ccncc4)CC3)CC2)cc1
inhibition in vivo at 2 mg/kg [1]: 12%

Compound: O=C(c1ccc(Br)cc1)N1CCN(C(=O)C2CCN(c3ccncc3)CC2)CC1
inhibition [8]: 96%
inhibition in vivo at 2 mg/kg [1]: 28%

Compound: O=C(C1CCN(c2ccnnc2)CC1)N1CCN(S(=O)(=O)c2ccc(Br)cc2)CC1
inhibition in vivo at 2 mg/kg [1]: 54%

Compound: O=C(C1CCN(c2ccncc2)CC1)N1CCN(S(=O)(=O)c2ccc(F)cc2F)CC1
inhibition in vivo at 2 mg/kg [1]: 10%

Compound: CCC(C)(C)C(=O)O[C@H]1C[C@@H](C)C=C2C=C[C@H](C)[C@H](CC[C@@H]3C[C@@H](O)CC(=O)O3)[C@H]21 [SIMVASTATIN]
ED80 [12]: 1.2 mg/kg

Compound: Cc1ccc(S(=O)(=O)N2CCN(C(=O)C3CCN(c4ccncc4)CC3)CC2)cc1
inhibition in vivo at 2 mg/kg [1]: 66%

Compound: O=C(C1CCN(c2ccncc2)CC1)N1CCN(S(=O)(=O)c2cccc(F)c2)CC1
inhibition in vivo at 2 mg/kg [1]: 52%

Compound: O=C(c1ccc(Cl)cc1)c1ccc(OC2CN3CCC2CC3)cc1 (centres undefined)
pKa [2]: 9.1
ED50 [11]: 2 mg/kg

Compound: O=C(c1ccc(C(F)(F)F)cc1)N1CCC(=Cc2ccc(C3=NCCO3)cc2)CC1
pKa [2]: 4.7
inhibition in vivo at 2 mg/kg [1]: 93%
ED50 [11]: 0.4 mg/kg
ED80 [12]: 1 mg/kg
IC50 (Lanosterol synthase [14]): 90 nM

Compound: O=C(C1CCN(c2ccncc2)CC1)N1CCN(S(=O)(=O)c2cccc(C(F)(F)F)c2)CC1
inhibition in vivo at 2 mg/kg [1]: 7%

Compound: O=C(C1CCN(c2ccncc2)CC1)N1CCN(S(=O)(=O)c2ccc(F)cc2)CC1
inhibition in vivo at 2 mg/kg [1]: 46%

Compound: O=C(C1CCN(c2ccncc2)CC1)N1CCN(Cc2ccc(Br)cc2)CC1
inhibition [8]: 100%
inhibition in vivo at 2 mg/kg [1]: 48%
ED50 [11]: 1.8 mg/kg
